Measurements from ChEMBL document CHEMBL4145558, “Structure-Activity Relationship Study on Odoamide: Insights into the Bioactivities of Aurilide-Family Hybrid Peptide-Polyketides” (ACS Med Chem Lett, 2018).

Columns and labels:
[1] = tested on: A549; assay: Cytotoxicity against human A549 cells assessed as inhibition of cell growth after 72 hrs by MTS assay; assay type: functional, cell-based; conditions: A549, 72 h
In short: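 A549 cells exposed to each peptide for 72 h; growth read by MTS assay. IC50 taken as the concentration giving 50% growth inhibition, n = 3.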

[2] = Permeability of the compound in pH 7.4 phosphate buffer solution after 4 hrs by LC-MS/MS based PAMPA assay; assay type: ADME; conditions: read-out: permeability
In short: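 PAMPA run at pH 7.4, under the in vitro bioassay conditions.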

[3] = Protein binding in 10% fetal bovine serum at 1 uM after 4 hrs in presence of cell culture medium by rapid equilibrium dialysis based LC-MS/MS analysis; assay type: ADME, cell-free, Bos taurus; conditions: cattle, 10% fetal bovine serum in cell culture medium; read-out: PB (converted)
In short: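 Peptides tested in cell culture medium supplemented with 10% (v/v) fetal bovine serum. The ratio of unbound peptide was determined.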

Work on `CCC[C@H](C)[C@H]1OC(=O)[C@H](C)N(C)C(=O)[C@H]([C@@H](C)CC)NC(=O)CN(C)C(=O)[C@@H](Cc2ccccc2)N(C)C(=O)[C@H](C)NC(=O)[C@@H]([C@@H](C)CC)OC(=O)/C(C)=C/C=C/[C@@H]1C` yielded an IC50 [1] of 0.028 µM.

For `CCC[C@H](C)[C@H]1OC(=O)[C@H](C)N(C)C(=O)[C@@H]([C@@H](C)CC)NC(=O)CN(C)C(=O)[C@@H](Cc2ccccc2)N(C)C(=O)[C@H](C)NC(=O)[C@@H]([C@@H](C)CC)OC(=O)/C(C)=C/C[C@H](O)[C@@H]1C`, the IC50 [1] was 0.645 µM.

With `CCC[C@H](C)[C@@H](O)[C@@H](C)[C@@H]1C/C=C(\C)C(=O)O[C@H]([C@@H](C)CC)C(=O)N[C@@H](C)C(=O)N(C)[C@H](Cc2ccccc2)C(=O)N(C)CC(=O)N[C@@H]([C@@H](C)CC)C(=O)N(C)[C@@H](C)C(=O)O1` the IC50 [1] was 0.0045 µM.

With `CCC[C@H](C)[C@H]1OC(=O)[C@H](C)N(C)C(=O)[C@H]([C@@H](C)CC)NC(=O)CNC(=O)[C@@H](Cc2ccccc2)N(C)C(=O)[C@H](C)NC(=O)[C@@H]([C@@H](C)CC)OC(=O)/C(C)=C/C[C@H](O)[C@@H]1C` the IC50 [1] was 0.031 µM and the Papp at 4 h [2] was > 1 ×10⁻⁶ cm/s.

For `CCC[C@H](C)[C@H]1OC(=O)[C@@H](C)N(C)C(=O)[C@H]([C@@H](C)CC)NC(=O)CN(C)C(=O)[C@@H](Cc2ccccc2)N(C)C(=O)[C@H](C)NC(=O)[C@@H]([C@@H](C)CC)OC(=O)/C(C)=C/C[C@H](O)[C@@H]1C`, the fraction unbound at 4 h, 1 µM [3] was 0.145, the IC50 [1] was 0.0019 µM and the Papp at 4 h [2] was > 1 ×10⁻⁶ cm/s.

For `CCC[C@H](C)[C@H]1OC(=O)[C@H](C)N(C)C(=O)[C@H]([C@@H](C)CC)NC(=O)CCN(C)C(=O)[C@@H](Cc2ccccc2)N(C)C(=O)[C@H](C)NC(=O)[C@@H]([C@@H](C)CC)OC(=O)/C(C)=C/C[C@H](O)[C@@H]1C`, the IC50 [1] was 0.074 µM and the Papp at 4 h [2] was > 1 ×10⁻⁶ cm/s.

`CCC[C@H](C)[C@H]1OC(=O)[C@H](C)N(C)C(=O)[C@H]([C@@H](C)CC)NC(=O)CN(C)C(=O)[C@H](Cc2ccccc2)N(C)C(=O)[C@H](C)NC(=O)[C@@H]([C@@H](C)CC)OC(=O)/C(C)=C/C[C@H](O)[C@@H]1C` showed an IC50 [1] of 0.048 µM.

For `CCC[C@H](C)[C@H]1OC(=O)[C@H](C)N(C)C(=O)[C@H]([C@@H](C)CC)NC(=O)CN(C)C(=O)[C@@H](Cc2ccccc2)N(C)C(=O)[C@H](C)NC(=O)[C@@H]([C@@H](C)CC)OC(=O)/C(C)=C/C[C@H](O)[C@@H]1C`, the fraction unbound at 4 h, 1 µM [3] was 0.241, the IC50 [1] was 0.0042 µM and the Papp at 4 h [2] was > 1 ×10⁻⁶ cm/s.

`CCC[C@H](C)[C@H]1OC(=O)[C@H](C)N(C)C(=O)[C@H]([C@@H](C)CC)NC(=O)CN(C)C(=O)[C@@H](Cc2ccccc2)NC(=O)[C@H](C)NC(=O)[C@@H]([C@@H](C)CC)OC(=O)/C(C)=C/C[C@H](O)[C@@H]1C` showed an IC50 [1] of 0.0054 µM.

In the case of `CCC[C@H](C)[C@H]1OC(=O)[C@H](C)N(C)C(=O)[C@H]([C@@H](C)CC)NC(=O)CN(C)C(=O)[C@@H](Cc2ccccc2)N(C)C(=O)[C@H](C)NC(=O)[C@@H]([C@@H](C)CC)OC(=O)/C(C)=C/C[C@H](OC)[C@@H]1C`, the fraction unbound at 4 h, 1 µM [3] is reported as 0.028, the IC50 [1] is reported as 0.0043 µM and the Papp at 4 h [2] is reported as > 1 ×10⁻⁶ cm/s.

With `CCC[C@H](C)[C@H]1OC(=O)[C@H](C)N(C)C(=O)[C@H]([C@@H](C)CC)NC(=O)CN(C)C(=O)[C@@H](Cc2ccccc2)N(C)C(=O)[C@@H](C)NC(=O)[C@@H]([C@@H](C)CC)OC(=O)/C(C)=C/C[C@H](O)[C@@H]1C` the IC50 [1] was 1.55 µM and the Papp at 4 h [2] was > 1 ×10⁻⁶ cm/s.
